Columns and labels:
[1] = test system: splenocytes of HHDII/DR1 mice (T-cell IFNγ response); experiment: IFNγ ELISpot on splenocytes of peptide-immunized HLA-A2 transgenic; type: in vivo, mouse; conditions: for Modification specificity of IFNγ response (Hcit versus wt peptide): HHDII/DR1 and HHDII mice immunized with long Hcit peptide (figure 2A); for Effect of CD4 or CD8 blocking antibody on IFNγ response, ex vivo: HHDII/DR1 mice immunized with long Hcit peptide, 20 µg/mL anti-CD4 or anti-CD8 (figure 1C); for IFNγ response after immunization with wt peptide: HHDII/DR1 mice, tested against wt or Hcit peptides (figure 2B)
Outline: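 HHDII/DR1 or HHDII mice get 25 µg peptide s.c. (stock 1 mg/mL in 20% DMSO/PBS) with 5 µg each CpG ODN 1826 and monophosphoryl lipid A in PBS on days 1, 8 and 15. Spleens taken day 21. 5×10^5 splenocytes/well in quadruplicate are restimulated with peptide for 40 h at 37°C, 5% CO2. IFNγ spots are counted automatically and reported as mean spots/million splenocytes per mouse; n=3 per group.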

[2] = test system: HLA-A2 on T2 cells; experiment: T2 binding assay; type: cell-based, human; conditions: different peptide concentrations; three independent experiments (figure 3C,D)
Outline: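 T2 cells (2×10^6/mL) are incubated overnight at 37°C with peptide (dilutions prepared at 400, 40 and 4 µg/mL before mixing) and recombinant human β2-microglobulin (prepared at 800 ng/mL). Brefeldin A is added for 1 h before anti-HLA-A2 FITC staining and flow cytometry. Binding is taken as median fluorescence intensity; three independent experiments, two-way ANOVA.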

[3] = test system: B16 HHDII melanoma cells; experiment: In vivo antitumor study, B16 HHDII tumor in HHDII mice; conditions: aggressive mouse B16 melanoma model, peptide vaccination
Outline: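 HHDII mice receive 5×10^4 B16 HHDII cells s.c. on day 1, then peptide plus CpG/MPLA adjuvant on days 4, 8 and 11. In depletion arms, anti-CD4 (GK1.5) or anti-CD8 (2.43) is given i.p., 500 µg day 4 and 300 µg days 8 and 11. Tumours are checked twice weekly, with euthanasia near 15 mm diameter; n=5–10 per group.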

Row | Substance | Modification specificity of IFNγ response (Hcit versus wt peptide) [1] | Effect of CD4 or CD8 blocking antibody on IFNγ response, ex vivo [1] | IFNγ response after immunization with wt peptide [1] | further results
1 | LEQQN-Hcit-MLET- Hcit-WSLLQQQ- Hcit-T [Cyk8 112-132Hcit] | strong modification specific responses | either anti-CD8 or anti-CD4 antibody significantly reduced the immune response | – | –
2 | VLAAVY-Hcit-AL [Aldo 209-217Hcit] | – | – | – | HLA-A2 binding affinity of Hcit peptide compared with corresponding wt peptide [2]: higher binding affinity; survival [3]: at least 50%; IFNγ response to short peptide in mice immunized with the long Hcit peptide ([1]; HHDII/DR1 mice immunized with Aldo 204-219Hcit or Cyk8 112-132Hcit (figure 2C)): strong responses
3 | Cyk8 112–132wt: wild type (native) long cytokeratin 8 peptide (LEQQNKMLETKWSLLQQQKTA; UniProt P05787 112-132, looked up, fragment) | – | – | failed to stimulate detectable IFNγ immune responses | –
4 | YVTE-Hcit-VLAAVY-Hcit-ALSD [Aldo 204-219Hcit] | strong modification specific responses | not affected by either of the blocking antibody | – | –
5 | Aldo 204–219wt: wild type (native) long aldolase A peptide (YVTEKVLAAVYKALSD; UniProt P04075 204-219, looked up, fragment) | – | – | failed to stimulate detectable IFNγ immune responses | –
